In the library only some 0.99% were active in any assay of this set; here they are far more common.
GSK3A inh: blocks human GSK-3 alpha kinase; 0.1% of 320,000 active; P49840; ADP-Glo luminescence, 60 min; AID 2650; inhibition, % at 10 µM;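 active means more than half of replicates show inhibition above 20%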;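 further: GST-tagged GSK-3 alpha with peptide substrate and 25 µM ATP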
Target sequence (P49840 whole entry, looked up): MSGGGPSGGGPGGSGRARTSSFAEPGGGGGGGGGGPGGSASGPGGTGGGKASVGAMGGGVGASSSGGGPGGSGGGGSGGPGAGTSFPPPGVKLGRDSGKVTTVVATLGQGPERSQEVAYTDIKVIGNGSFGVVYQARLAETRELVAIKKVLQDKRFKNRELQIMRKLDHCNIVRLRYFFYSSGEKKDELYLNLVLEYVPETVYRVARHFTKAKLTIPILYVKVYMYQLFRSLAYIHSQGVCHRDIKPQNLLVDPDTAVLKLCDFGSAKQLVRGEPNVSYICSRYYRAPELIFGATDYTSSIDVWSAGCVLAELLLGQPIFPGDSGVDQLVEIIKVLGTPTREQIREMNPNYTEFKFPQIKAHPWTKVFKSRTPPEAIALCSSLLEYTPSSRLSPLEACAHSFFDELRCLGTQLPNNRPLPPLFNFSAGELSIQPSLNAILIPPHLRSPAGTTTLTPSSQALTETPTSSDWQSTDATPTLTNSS
Arr AP2 block: blocks beta-arrestin peptide binding to AP2 adaptin; FITC-arrestin peptide / GST-AP2 beads, flow cytometry; AP2 beta2 appendage carries R879A mutation; inhibition, % at 10 µM; 0.31% of 340,000 active;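 active means inhibition above a set limit, near 3 SD of compounds lacking own fluorescence, cut at about 54% in these data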
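System: GST-AP2 R879A glutathione beads. Medium: PBS with 0.05% Tween 20 and 0.1% BSA. Also added: FITC-arrestin peptide, 50 nM. Incubation: 12 min plus 1 h, RT. Measured by: high-throughput flow cytometry of beads, ex 488, em 535 nm. Evaluation: percent drop in bead-associated FITC signal.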
Rin1 Abl inh: blocks binding of human Rin1 to Abl | P00519+Q13671 | TR-FRET Rin1/Abl binding, biochemical | inhibition, % at 7.35 µM | 0.4% of 360,000 active; in the data active means inhibition above about 5%, passing the limit was not always enough
STK33 kinase inh: inhibitors of human STK33 kinase | purified STK33, MBP phosphorylation, ADP-Glo luminescence | inhibition, % at 10 µM | 0.073% of 320,000 active | AID 2661;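 active means inhibition at or above 25%, using the most active replicate where run in duplicate; inactive means inhibition below 25%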
Dyrk1A ADPGlo: blocks rat Dyrk1A kinase activity; Q63470; ADP-Glo luminescence, NFATc1 peptide; inhibition, % at 12.5 µM; 0.43% of 310,000 active; AID 504441; in the data active means inhibition above about 50%
GSK3B inh: blocks human GSK3beta kinase activity; 0.038% of 300,000 active; P49841; activity score (negative = inhibition), % at 10 µM; GST-GSK3beta kinase, ADP-Glo luminescence, 60 min; active compounds read low;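 active means more than half of replicate wells score below -50%, meaning over 50% inhibition versus plate controls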
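Test system – GST-tagged human GSK3beta kinase, cell-free · Incubation – 60 min enzyme reaction, room temperature · Signal – ADP-Glo luminescence · Also added – peptide substrate and ATP at 25 µM · Controls – DMSO neutral wells and GW8510 at 20 µM as positive · Buffer or medium – Tris/MgCl2 kinase buffer · Measure – Luminescence-derived activity versus plate DMSO and GW8510 wells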
Dyrk1A artifact: ADP-Glo luciferase interference, Dyrk1A counter-screen. 1,300 tested, under 10 active. shares compounds with Dyrk1A ADPGlo. ADP-Glo luciferase artifact assay, no Dyrk1A, luminescence. AID 588348. AC50, µM (titrated, usually from 12 µM);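 active means fitted half-maximal dose AC50 no more than ten times the top valid tested dose, with luminescence dropping as dose rises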
Numbers stand for hits; – = inactive; · = no result given.

SMILES | GSK3A inh | Arr AP2 block | Rin1 Abl inh | STK33 kinase inh | Dyrk1A ADPGlo | GSK3B inh | Dyrk1A artifact
CC(=O)c1ccc(NC(=O)NC2CC(=O)N(c3ccc4c(c3)OCCO4)C2)cc1 (configuration not stated) | – | – | – | – | – | – | ·
O=C1CCN(CCCc2ccccc2)CCN1[C@H](CO)c1ccccc1 | – | – | – | – | 51 | – | –
OCc1cc(C(O)CNCCCCCCOCCCCc2ccccc2)ccc1O (configuration not stated) | – | – | – | – | 53 | – | –
CCCN(CC(=O)Nc1cc(Cl)ccc1Cl)C(=O)c1ccccn1 | – | – | – | – | – | · | ·
COc1ccc2c(c1)C(=NN)c1cc(OC)ccc1-2 | – | – | – | – | 79 | – | –
COC(=O)c1cc(NC(=O)Nc2cccc(Cl)c2)ccc1Cl | – | – | – | – | 53 | – | –
CSc1ccc(C(=O)C2CCCN(C(=O)Cn3cnnn3)C2)cc1 (configuration not stated) | – | – | – | – | – | – | ·
CC1OC(OCC2OC(Oc3c(-c4ccc(O)cc4)oc4cc(O)cc(O)c4c3=O)C(O)C(O)C2O)C(O)C(O)C1O (configuration not stated) | – | – | – | – | 53 | – | –
O=[N+]([O-])c1cc(/C=N/O)ccc1Oc1ccccc1Cl | 65 | – | – | – | 61 | -52 | –
CCOC(=O)c1nnc(-c2ccc(C)cc2)nc1Sc1ccccc1Cl | – | – | – | – | – | – | ·
CCSc1nnc(NC(=O)C2C3C=CC(C3)C2C(=O)O)s1 (configuration not stated) | – | – | – | – | – | – | ·
Cn1nccc1C(=O)Nc1ccc2c(c1)OCO2 | – | – | – | – | · | – | ·
CC(=O)N1CCN(c2ccc(NCc3ccc4c(c3)OCO4)cc2)CC1 | – | – | – | – | – | – | ·
O=c1c(O)c(-c2cc(O)c(O)c(O)c2)oc2cc(O)cc(O)c12 | 62 | – | 55 | 37 | 90 | · | –
CCC(=O)NC1=C(NC(C)c2ccccc2)C(=O)c2ccccc2C1=O (configuration not stated) | – | – | – | – | – | – | ·
COc1ccc(N2CCN(C(=O)c3ccc(CNS(=O)(=O)c4ccc(C)cc4)cc3)CC2)cc1 | – | – | – | – | – | – | ·
O=C(NCC1CCCO1)c1ccc2c(c1)S(=O)(=O)c1ccccc1C2=O (configuration not stated) | – | – | – | – | – | – | ·
CCCN(CCC)CCNC(=O)c1cc2c(=O)n(C)c3ccccc3c2n1C | – | – | – | – | 70 | – | –
O=C(NNC(=O)C1CC1)c1ccc(F)cc1F | – | – | – | – | · | · | ·
Cc1cccc(C)c1OCCOC(=O)c1n[nH]c2ccccc12 | – | – | – | – | 60 | – | –
O=C(Nc1cccc(Cl)c1)Nc1nccs1 | – | – | – | – | 59 | – | –
CN(CCNC(=O)c1cc2c(=O)n(C)c3ccccc3c2n1C)Cc1ccccc1 | – | – | – | – | – | – | ·
CN(C)S(=O)(=O)c1ccc(Cl)c(C(=O)Nc2cccc3ncccc23)c1 | – | – | – | – | 85 | · | –
CC1CC(C)CN(S(=O)(=O)c2ccc3c(c2)CC(=O)N3)C1 (configuration not stated) | – | – | – | – | – | · | ·
O=C(O)CSc1ncnc2scc(-c3ccccc3)c12 | – | – | – | – | 73 | – | –
SMILES | GSK3A inh | Arr AP2 block | Rin1 Abl inh | STK33 kinase inh | Dyrk1A ADPGlo | GSK3B inh | Dyrk1A artifact
CC(=O)c1ccc(O)c(CC=C(C)C)c1 | – | – | – | – | – | – | ·
Cc1ccccc1OCC1Cn2c(nc3c2c(=O)n(C)c(=O)n3C)O1 (configuration not stated) | – | – | – | – | – | – | ·
Cc1cccc(NC(=S)NN2CCN(C)CC2)c1 | – | – | – | – | 54 | – | –
NS(=O)(=O)c1ccc(N=Nc2c(O)c(C(=O)O)cc3ccccc23)cc1 | – | – | – | – | 54 | – | –
OC1c2cc(Cl)ccc2-c2c(Cl)cc(Cl)cc21 (configuration not stated) | · | – | – | · | – | · | ·
O=c1c2c(O)cc(O)cc2oc2ccc(O)c(O[C@@H]3O[C@H](CO)[C@@H](O)[C@H](O)[C@H]3O[C@H]3O[C@H](CO)[C@@H](O)[C@H](O)[C@H]3O)c12 | – | – | – | – | 79 | · | –
O=C1/C(=C/c2ccc3c(c2)OCO3)Oc2cc(OCC(=O)N3CCC[C@H]3C(=O)O)ccc21 | 59 | – | – | – | 71 | – | –
NS(=O)(=O)c1ccc(Nc2nc(-c3ccc(F)cc3)cs2)cc1 | – | – | – | – | – | – | ·
O=C(Nc1ccc(COc2ccccc2)cc1)Oc1ccccc1N1CCOCC1 | – | – | – | – | · | – | ·
c1ccc(-c2csc3nnc(SCc4ccc5c(c4)OCO5)n23)cc1 | – | – | – | – | 58 | – | –
CN(C)CCCOC(=O)COc1ccc(Br)cc1 | – | – | – | – | 68 | – | –
COc1ccc(NC(=O)CN(C)S(=O)(=O)c2ccccc2)cc1 | – | – | – | – | – | – | ·
O=c1c(O)c(-c2ccccc2)oc2cc(O)cc(O)c12 | · | – | – | · | 75 | · | –
CCOC(=O)N1CCN(C(=O)c2ccc(S(=O)(=O)NCc3ccco3)cc2)CC1 | – | – | – | – | · | – | ·
CC(=O)OCC1OC(n2ccc(=O)[nH]c2=O)C(O)C1O (configuration not stated) | – | – | – | – | – | – | ·
CC(OC(=O)CN1C(=O)c2ccccc2C1=O)C(=O)NC1CCCC1 (configuration not stated) | – | – | – | – | – | – | ·
COc1ccc(-c2nc3ccc(Br)cn3c2CC(C)(C)C)cc1OC | · | · | – | · | · | · | ·
COc1ccc(N/C=C2\C(=O)CCc3c2oc2cc(Cl)c(O)c(Cl)c32)cc1 | – | – | – | – | 55 | – | –
O=c1cc(-c2ccccc2)c2c(O)cc(O)cc2o1 | 72 | – | – | – | 61 | -58 | –
O=C(C1CC(=O)N(C2CCCC2)C1)N1CCN(c2ccc(F)cc2)CC1 (configuration not stated) | · | – | – | · | 61 | – | –
CCOC(=O)c1nnc(-c2ccc(C)cc2)nc1Sc1ccc(Cl)cc1 | – | – | – | – | 55 | – | –
CC(C)=CCc1cc(-c2oc3cc(O)cc(O)c3c(=O)c2O)ccc1O | – | – | – | – | 63 | – | –
COc1ccc2c(c1)c(=O)oc1c(C)c(OCc3cc(C(=O)O)oc3C)ccc12 | – | – | – | – | 51 | – | –
COc1ccc(OC)c(N)c1 | – | – | – | – | – | – | ·
COc1ccc2c(c1)C(=NNc1ccc(C(=O)O)cc1)c1cc(OC)ccc1-2 | – | – | – | – | 83 | – | –
NS(=O)(=O)c1ccc(Nc2nc(-c3ccc(O)cc3O)cs2)cc1 | 61 | – | – | – | 68 | – | –
O=C(Nc1cccc(Cl)c1)ON=C1c2ccccc2-c2ccccc21 | – | – | – | – | 50 | – | –
